Test [1] is described as follows: inhibitors of TNFa-induced NFkB p65 translocation, primary screen, imaging, HUVEC, MLSMR starter and 10KST1 sets (AID 438;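 active = inhibition above 20% together with a positive visual image hit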;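 note: compound added about 3h40 before a 20 min TNFalpha stimulation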;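 for inhibition: signal is the nuclear over cytoplasmic p65 intensity ratio per well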). Conditions: HUVEC TNFa-induced p65 nuclear translocation; cell count: measured here: nuclei count (cytotoxicity indicator), at 2.08 µM; inhibition: at 2 µM, stronger effect = higher value, 0% TNFa-plus-vehicle, 100% no-TNFa wells.
The nature of test [2]: endothelial E-selectin expression blockers – imaging, HUVEC, immunofluorescence, MLSMR starter and 10KST1 sets, primary screen (AID 487;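 active = visually confirmed hit in the image check and inhibition above 20%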;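 for inhibition: signal is fraction of cell area covered by stained E-selectin grains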;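 for nuclei count: 100% = median nuclei count of all wells on the same plate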). Conditions: HUVEC TNFalpha-induced E-selectin immunofluorescence imaging, at 2 µM; inhibition: stronger effect = higher value; nuclei count: measured here: cell number, toxicity.
A short description of test [3]: Primary imaging screen for DUSP6 inhibitors that restore phospho-Erk in transfected HeLa cells, chemical complementation (AID 609).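 For inhibition: phospho-Erk level distribution per well compared with pooled transfected vehicle control wells.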 The conditions noted are these: HeLa MKP-3 transfected, phospho-Erk imaging KS statistic, at 10 µM, cells stimulated with TPA for 15 min.
The target of test [4] is Dual specificity protein phosphatase 6 (Homo sapiens) (UniProt Q16828). The test is described as above. Conditions: HeLa MKP-3 transfected, phospho-Erk imaging KS statistic; at 10 µM; stronger effect = higher value; cells stimulated with TPA for 15 min.
Chain of Dual specificity protein phosphatase 6 (Homo sapiens) (Q16828 whole entry, looked up): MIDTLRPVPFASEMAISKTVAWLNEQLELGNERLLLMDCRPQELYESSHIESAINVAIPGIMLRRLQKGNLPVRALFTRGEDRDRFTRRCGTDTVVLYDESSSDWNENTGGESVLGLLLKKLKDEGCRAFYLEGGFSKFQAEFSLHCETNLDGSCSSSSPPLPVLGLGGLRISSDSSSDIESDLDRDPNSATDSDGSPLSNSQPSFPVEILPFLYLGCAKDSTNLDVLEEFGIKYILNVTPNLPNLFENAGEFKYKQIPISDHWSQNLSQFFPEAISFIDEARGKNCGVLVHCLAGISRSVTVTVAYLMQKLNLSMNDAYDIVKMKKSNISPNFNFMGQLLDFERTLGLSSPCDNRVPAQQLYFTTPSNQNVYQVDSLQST
In test [5] the target is Voltage-gated potassium channel subunit beta-2 (Rattus norvegicus) (UniProt P62483). Briefly: inhibitors of rat Kvbeta2 reductase activity – biochemical, NADPH fluorescence, primary screen (AID 622;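 active = fluorescence slope higher than the sample average by over 3 SD, cut at about -0.22 in these data, passing the limit was not always enough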;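 note: slope of raw intensity against log time taken from 70 to 1610 s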). The conditions noted are these: recombinant KvBeta, 4-cyanobenzaldehyde reduction, at 10 µM, stronger effect = higher value.
Chain of Voltage-gated potassium channel subunit beta-2 (Rattus norvegicus) (P62483 whole entry, looked up): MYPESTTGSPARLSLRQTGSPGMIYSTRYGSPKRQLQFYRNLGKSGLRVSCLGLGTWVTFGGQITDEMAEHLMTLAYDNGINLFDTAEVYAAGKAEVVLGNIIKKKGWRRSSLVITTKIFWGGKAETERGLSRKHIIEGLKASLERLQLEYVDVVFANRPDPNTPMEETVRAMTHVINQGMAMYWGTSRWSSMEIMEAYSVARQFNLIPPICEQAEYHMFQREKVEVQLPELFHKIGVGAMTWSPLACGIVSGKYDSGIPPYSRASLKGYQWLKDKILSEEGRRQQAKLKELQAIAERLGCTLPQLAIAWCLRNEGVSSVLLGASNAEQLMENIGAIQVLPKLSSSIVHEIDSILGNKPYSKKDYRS
Test [6] has the same target. Description: enhancers of rat Kvbeta2 NADPH turnover – biochemical, NADPH fluorescence, primary screen (AID 623;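 active = NADPH fluorescence slope more negative than the mean of all samples by about 3 SD, 99.7% confidence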;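 note: fluorescence intensity change per second fitted from 20 to 320 s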). Conditions: Recombinant KvBeta, NADPH fluorescence decrease slope, 10 min; at 10 µM; stronger effect = lower value.
Test [7] deals with Muscarinic acetylcholine receptor M4 (Homo sapiens) (UniProt P08173). Briefly: M4-linked GIRK flux change, two-sided – cell-based, HEK293 M4/GIRK, thallium flux, BTC-AM, M4 allosteric agonist project, primary screen (AID 625;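 active = fluorescence slope after compound addition differing from the mean of all tested samples at 99.7% confidence, mostly higher but some lower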;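 note: thallium influx through GIRK channels coupled to M4 in HEK293 cells with BTC-AM dye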). The conditions noted are these: at 10 µM, actives lie on both sides. An outline of the steps:
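System: HEK293 cells with M4 receptor and GIRK channels | Incubation: Cells overnight at 37 °C, BTC-AM loading 1 h, reads 2 min total | Technique: Kinetic BTC-AM fluorescence sampled at 1 Hz, 10 s pre-addition baseline | Measure: Post-addition slope, 15–24 s, of baseline-normalized fluorescence | Control set: Carbachol positive, DMSO negative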

A short description of test [8]: inhibitors of larval lipid processing in zebrafish, primary screen, whole organism, PED6 fluorescence, gall bladder and intestine (AID 686;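 active = a full or partial loss of lipid-probe fluorescence in the fish gall bladder, intestine or both, judged by eye; inactive = no fluorescence loss, or compound toxic to the fish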;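 note: larvae 5 to 7 days old with five fish per well; signal comes from phospholipase A2 cleavage of quenched PED6 carried via bile; overnight exposure to compound and PED6 before scoring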). The conditions noted are these: Zebrafish larvae PED6 lipid processing, fluorescence scoring; screened at 20 µM (by protocol). An outline of the steps:
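Test system – live zebrafish larvae aged 5-7 days, whole organism · Buffer or medium – E3 fish medium · Reagent – quenched phospholipase substrate PED6, 100 nM final, ingested by larvae · Doses – 20 µM single dose · Incubation – overnight compound and PED6 incubation · Technique – visual fluorescence microscopy scoring of gall bladder, gut · Read-out basis – visual per-well fluorescence inhibition score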

Test [9] is described as follows: loss of swimming-algae plug formation – whole organism, Chlamydomonas reinhardtii, WT vs cilia-less mutant, absorbance, 96-well, primary screen (AID 463189;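 active = inhibition at or above 50% relative to wild type and mutant plate controls; inactive = inhibition below 50%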;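 note: 0% = wild type cc124 cells in DMSO and 100% = ciliumless bld1 mutant cells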). The conditions noted are these: Chlamydomonas reinhardtii gravitaxis, OD600 absorbance, 2 days; at 10 µM; stronger effect = higher value.
The mark [10] stands for this setting: measured here: cell density z-score.
Setting [11] is: measured here: nuclear c-Myc green intensity z-score.
[12] abbreviates: measured here: nuclear pErk red intensity z-score, stronger effect = higher value.

Active and inactive are the calls of the source.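 Rule for the calls, unless noted: active = compounds giving at least 50% inhibition in the cell-based MKP-3 phosphatase rescue imaging test; inactive = the rest.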

Chain of Muscarinic acetylcholine receptor M4 (Homo sapiens) (P08173 whole entry, looked up): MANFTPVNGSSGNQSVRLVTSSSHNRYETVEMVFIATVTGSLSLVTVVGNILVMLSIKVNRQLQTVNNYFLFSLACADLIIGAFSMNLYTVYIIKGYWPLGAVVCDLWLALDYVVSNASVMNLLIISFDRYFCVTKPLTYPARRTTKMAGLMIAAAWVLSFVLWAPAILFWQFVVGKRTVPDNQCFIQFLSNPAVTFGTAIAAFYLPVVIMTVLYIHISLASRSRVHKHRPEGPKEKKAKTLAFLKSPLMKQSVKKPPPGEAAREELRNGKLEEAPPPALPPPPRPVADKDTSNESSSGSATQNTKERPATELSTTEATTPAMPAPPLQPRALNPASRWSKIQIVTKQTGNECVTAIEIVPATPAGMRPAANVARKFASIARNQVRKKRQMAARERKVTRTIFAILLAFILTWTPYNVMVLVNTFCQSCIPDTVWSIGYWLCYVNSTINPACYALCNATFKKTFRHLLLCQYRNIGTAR

One may read the inhibition as the drop in the measured response relative to a control, in per cent. For `Cc1ccc(-n2ncc3c(N4CCCC4)ncnc32)c(C)c1`, the cell count in test [1] was found to be 615. Also, the inhibition in test [1] was -13.7% (inactive); in test [2], 4.8% (inactive); in [4] it was -2.59% (inactive); in test [9], 147% (active). In test [2], this compound registered a nuclei count of 158%. Also, the z-score was 0.427 in test [3] (setting [10]), -1.76 in test [3] (setting [11]) and -0.345 in [3] (setting [12]). Further, the fluorescence slope in test [5] is -0.327 (inactive); in [7] it was 0.00689 (inactive). In addition, the NADPH fluorescence slope in test [6] is -4.9e-06 (inactive). Besides, the result in test [8] was inactive.

As for `C/C(=N/n1cnnc1)c1cccnc1`, the cell count in [1] was 541. In addition, the inhibition was 1.3% (inactive) in [1], -130% (inactive) in test [2], 3.42% (inactive) in test [4] and -7.67% (inactive) in [9]. Further, in test [2], the nuclei count worked out at 140%. Moreover, the z-score is 0.514 in [3] (setting [10]), -0.833 in test [3] (setting [11]) and -1.29 in [3] (setting [12]). In addition, the values for the fluorescence slope in test [5] and in test [7] were -0.448 (inactive) and 0.00412 (inactive), respectively. In addition, the NADPH fluorescence slope in [6] was -0.000104 (inactive). The result in [8] was inactive.

For `Cn1c(NCc2cccnc2)nc2c1c(=O)n(Cc1ccccc1F)c(=O)n2C`, the cell count in test [1] was 696. The inhibition is 3% (inactive) in [1], -201% (inactive) in [2], 11.9% (inactive) in test [4] and 18.1% (inactive) in test [9]. Also, the nuclei count in test [2] is 167%. The z-score in [3] (setting [10]) is 0.699; in [3] (setting [11]), -0.869; in test [3] (setting [12]), 1.16. The fluorescence slope was -0.51 (inactive) in test [5] and 0.00566 (inactive) in [7]. Also, in test [6], the NADPH fluorescence slope was -6e-05 (inactive). The call in test [8] was inactive.

For the compound `CC(=O)c1cccc(N=C2NC(=O)C(CO)(CO)S2)c1`, in test [1], the cell count was determined as 634. The inhibition in test [1] is 1.6% (inactive); in test [2], -12.3% (inactive); in test [4], -2.09% (inactive); in test [9], -10% (inactive). Besides, in [2], the nuclei count was 118%. Also, the z-score in test [3] (setting [10]) was -2.29; in test [3] (setting [11]) it was 1.22; in test [3] (setting [12]) it was 0.157. Also, the fluorescence slope in [5] is -0.441 (inactive); in test [7], 0.00557 (inactive). In addition, the NADPH fluorescence slope in test [6] is -4.4e-05 (inactive). In addition, the compound was classed as inactive in test [8].

As for `CCN(CC)CCCN1C(=O)C(=O)/C(=C(/O)c2ccccc2)C1c1cc(OC)ccc1OC` (centres undefined), the cell count in test [1] worked out at 414. Moreover, the inhibition is -1.4% (inactive) in test [1], -75.8% (inactive) in test [2], 1.48% (inactive) in test [4] and 32.7% (inactive) in test [9]. Moreover, the nuclei count in test [2] turned out to be 153%. Besides, the z-score was -0.00303 in [3] (setting [10]), -1.03 in [3] (setting [11]) and 1.76 in [3] (setting [12]). Besides, the figures for the fluorescence slope in [5] and in test [7] were -0.469 (inactive) and 0.00498 (inactive), respectively. In addition, the NADPH fluorescence slope in test [6] is -0.000138 (inactive). In addition, in [8], the result was inactive.

On to `Cn1ncc2nc[nH]c(=O)c21`, for which the cell count in test [1] was 709. For the same compound, the inhibition in test [1] was 2% (inactive); in [2], -49.9% (inactive); in test [4], 5.95% (inactive); in [9], 30.9% (inactive). Further, the nuclei count in [2] worked out at 110%. Moreover, the z-score in test [3] (setting [10]) was -0.739; in [3] (setting [11]), -0.543; in test [3] (setting [12]) it was 1.26. Further, the fluorescence slope in test [5] is -0.579 (inactive); in [7], 0.006 (inactive). In addition, the NADPH fluorescence slope in test [6] is -3.5e-05 (inactive). The outcome in test [8] was inactive.

With `COc1ccccc1-c1c(C)oc2c(CN3CCN(C)CC3)c(O)ccc2c1=O`, the cell count in test [1] came to 672. For the same compound, the inhibition in test [1] was -0.2% (inactive); in [2], -20.6% (inactive); in [4], 14.7% (inactive); in test [9] it was -5.96% (inactive). Moreover, the nuclei count in [2] was 150%. Further, the values for the z-score in test [3] (setting [10]), in test [3] (setting [11]) and in test [3] (setting [12]) were 0.0584, -0.255 and -0.66, respectively. Moreover, the fluorescence slope is -0.0259 (inactive) in test [5] and 0.00509 (inactive) in [7]. Besides, the NADPH fluorescence slope in test [6] is 1.6e-05 (inactive). Besides, the outcome in [8] was inactive.

In the case of `Cc1ccc(NC(=O)CSc2nnc(-c3ccco3)c(-c3ccco3)n2)cc1`, the cell count in test [1] was found to be 389. The inhibition in test [1] is -7.7% (inactive); in [2] it was -155% (inactive); in test [4] it was -0.608% (inactive); in test [9], 11.9% (inactive). In test [2], this compound yielded a nuclei count of 183%. Also, the z-score in [3] (setting [10]) was -0.429; in [3] (setting [11]), -0.71; in test [3] (setting [12]), 1.45. Besides, the fluorescence slope was -0.453 (inactive) in test [5] and 0.00329 (inactive) in test [7]. For the same compound, the NADPH fluorescence slope in [6] is -0.000112 (inactive). Further, the call in [8] was inactive.

Turning to `CC1(C)Cc2c(sc3nc(SCC(=O)NCc4ccco4)n(-c4ccccc4)c(=O)c23)CS1`, the cell count in test [1] was determined as 501. Besides, the inhibition in test [1] was -2.3% (inactive); in test [2], -158% (inactive); in [4], 1.98% (inactive); in [9], -14.1% (inactive). The compound further had a nuclei count in test [2] of 112%. Further, the figures for the z-score in [3] (setting [10]), in test [3] (setting [11]) and in test [3] (setting [12]) were -1.09, -0.43 and 0.302, respectively. Besides, the fluorescence slope is -0.431 (inactive) in test [5] and 0.00628 (inactive) in test [7]. Besides, the NADPH fluorescence slope in test [6] is -4.8e-05 (inactive). For the same compound, the result in [8] was inactive.

`COc1ccccc1C(=O)NCC(=O)n1nc(C)cc1C`: the cell count in [1] came to 542. Also, the inhibition was -13.5% (inactive) in test [1], -24% (inactive) in test [2], 19.8% (inactive) in test [4] and -1.54% (inactive) in [9]. The nuclei count in [2] is 146%. Besides, the results for the z-score in [3] (setting [10]), in [3] (setting [11]) and in [3] (setting [12]) were 0.666, 0.744 and -0.112, respectively. For the same compound, the fluorescence slope in [5] was -0.331 (inactive); in test [7] it was 0.0067 (inactive). For the same compound, in test [6], the NADPH fluorescence slope was -5.1e-05 (inactive). Besides, in [8], the outcome was inactive.

On to `Cc1ccc(-n2ncc3c(NCCCN4CCCC4=O)ncnc32)c(C)c1`, for which the cell count in test [1] was 563. Besides, the inhibition is -12.5% (inactive) in [1], -40.1% (inactive) in test [2], 13.4% (inactive) in test [4] and 0.102% (inactive) in test [9]. Also, the nuclei count in test [2] was 134%. For the same compound, the z-score in [3] (setting [10]) was 0.612; in test [3] (setting [11]), -0.125; in test [3] (setting [12]), -2.3. In addition, the fluorescence slope in test [5] is -0.358 (inactive); in test [7], 0.00773 (inactive). Also, in test [6], the NADPH fluorescence slope was 1.3e-05 (inactive). Moreover, the call in test [8] was inactive.

With `C=CCOc1ccc(/C(O)=C2/C(=O)C(=O)N(CCCN3CCOCC3)C2c2ccc(OC)cc2)cc1` (centres undefined), the cell count in [1] was 409. Further, the inhibition in [1] is -10.2% (inactive); in [2] it was -115% (inactive); in [4] it was 14% (inactive); in [9], 25.3% (inactive). In test [2], the nuclei count turned out to be 131%. The z-score in test [3] (setting [10]) is 0.861; in test [3] (setting [11]), -1.19; in test [3] (setting [12]), 0.613. In addition, the fluorescence slope in [5] was -0.455 (inactive); in test [7], 0.00475 (inactive). Also, the NADPH fluorescence slope in [6] is -0.000145 (inactive). Moreover, the compound was called inactive in test [8].

On to `O=C(NCCCN1CCOCC1)C1(c2ccccc2)CCOCC1`, for which, in [1], the cell count turned out to be 610. For the same compound, the inhibition was -2% (inactive) in [1], 14.3% (inactive) in [2], -3.95% (inactive) in test [4] and 19.5% (inactive) in [9]. The compound also came in with a nuclei count in test [2] of 91.3%. In addition, the z-score in test [3] (setting [10]) is -0.279; in test [3] (setting [11]), 1.09; in [3] (setting [12]) it was -0.449. The values for the fluorescence slope in test [5] and in test [7] were -0.501 (inactive) and 0.0058 (inactive), respectively. Further, the NADPH fluorescence slope in test [6] was -2.1e-05 (inactive). Also, the compound was classed as inactive in test [8].

Values taken from PubChem BioAssay.
